The target in data set [1] is T1, rat EP4 receptor (Rattus norvegicus, UniProt P43114). Nature of the data set: cAMP production, rat EP4 receptor expressed in HEK293T cells. It is filed as cell-based. To be noted: read-out: rat EP4 receptor cAMP levels EC50; mean ± SEM.
Data set [2] deals with T1, rat EP4 receptor. In words: CRE-regulated SEAP reporter. It is filed as cell-based.
Data set [3] concerns rat BMCs. Nature of the data set: ALP enzyme activity in total rat bone marrow cell culture, day 9. The following applies: for change in ALP activity over vehicle treated cultures: doses ranging from 1 pM to 10 μM, once at plating. The data set is classed as cell-based. The gist of the method: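 Unfractionated BMCs from tibiae and femora of young or old female or male Sprague-Dawley rats, extruded into MEMα with 10% FCS and 50 μg/mL gentamicin, triturated and filtered. Plated at 1.8 × 10^5 cells/cm2 and dosed once at plating from 1000x ethanol stocks. Dex (10 nM final) added day 4. Day 9 lysis (Tris pH 8.4, ZnCl2, MgCl2, Triton X-100); pNPP, 405 nm; n = 8 wells; EC50 by non-linear regression.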

Data set [4] deals with rat BMCs. In words: Total adherent cell number in BMC cultures. It is filed as cell-based. To be noted: 1μM, days 5, 6, or 7, versus vehicle.
For data set [5], the system named is rat BMCs. Nature of the data set: ALP-positive colony area in BMC cultures. It is filed as cell-based. The following applies: 1μM, day 9, compared to vehicle.
Data set [6] has as its system rat BMCs. Nature of the data set: Mineralization of BMC cultures. It is filed as cell-based. To be noted: 1μM, day 21, compared to vehicle. The essentials:
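Rat BMCs dosed at plating with 1μM test compound or 0.1% ethanol vehicle (n = 4 or 6 wells); in the short-exposure arm, 30 or 60 min suspension exposure. Dex added day 4; from day 7, osteogenic medium (ascorbic acid, dex, βGP) every 3 days. Day 21: fixed in 2% paraformaldehyde, stained with 5% AgNO3 plus UV, von Kossa-positive area per well quantified by imaging.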

Data set [7] relates to rat BMCs. Nature of the data set: Bone phenotype marker gene expression in BMCs. It is filed as cell-based. The following applies: 1μM once at plating. The gist of the method:
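BMCs from young female rats dosed once at plating with 1μM test compound or 0.1% ethanol. Dex (10 nM final) added day 4. From day 7, fed every 3 days with medium containing ascorbic acid 100 μg/mL, dex 10 nM and βGP 10 mM. On set days, total RNA taken (n = 3 per time point), quantified at 260 nm, reverse transcribed, and analysed by SYBR Green qPCR.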

For data set [8], the system named is rat BMCs. In words: Osteoclastogenesis assay, TRAP-positive cells in BMC cultures. The following applies: for number of TRAP positive cells in the absence of exogenous M-CSF and RANKL: data not shown; for number of TRAP-positive cells: various doses, in the presence of 16 ng/mL RANKL and 16 ng/mL M-CSF, versus vehicle. The data set is classed as cell-based.
Data set [9] concerns rat BMCs. In words: Adipogenesis assay, Oil Red O staining in BMC cultures. It is filed as cell-based. To be noted: 1μM, insulin and dexamethasone, day 12, versus vehicle.
Data set [10] can be described thus: Protein binding in rat plasma by equilibrium dialysis. It is filed as in vitro ADME. The following applies: 10 μM, equilibrium dialysis 4 hours 37°C.
A short description of a further data set: Half-life in rat plasma. The data set is classed as in vitro ADME. The following applies: 1 μM, 37°C. The gist of the method: (§1)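 Test compound at 1 μM in rat blood or plasma, 37°C, sampled at 0, 30, 60, 90 and 120 min. Quenched with acetonitrile, centrifuged, analyte peak areas read by HPLC-MS/MS.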
Another data set can be described thus: Half-life in rat blood. It is filed as in vitro ADME. The following applies: 1 μM, 37°C. The gist of the method:
as §1

Data set [11] is described as follows: Half-life and intrinsic clearance in rat hepatocytes. The data set is classed as in vitro ADME. The essentials: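 Incubated at 37°C with 0.7 million viable rat hepatocytes/mL, sampled at 0, 30, 60, 90 and 120 min. Each sample quenched with acetonitrile and centrifuged; analyte peak areas measured by HPLC-MS/MS to derive half-life and intrinsic clearance.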
Data set [12] in a line: In vivo pharmacokinetics after intravenous dosing in rats. To be noted: intravenous 0.5 mg/kg, male Sprague-Dawley rats. The gist of the method: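 Single intravenous dose of 0.5 mg/kg in 3 male Sprague-Dawley rats. Blood sampled up to 24 h post-dose; plasma levels measured by LC-MS/MS. Parameters calculated from the plasma concentration–time course by non-compartmental analysis.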

The nature of data set [13]: Chemical stability of KMN-159. The data set is classed as physicochemical.
A further data set deals with cells. Nature of the data set: Overt toxicity in cells. The data set is classed as cell-based. The following applies: except at a very high dose.
Another data set has as its target human EP4 (Homo sapiens, UniProt P35408). To be noted: read-out: human EP4 binding Ki; ref Barrett et al., 2019; cited from earlier work.
A further data set deals with human EP3. The following applies: read-out: human EP3 binding Ki; ref Barrett et al., 2019; cited from earlier work.
Data set [14] concerns non-EP prostanoids receptors (DP, FP, IP and TP). The following applies: tested at 10 μM; ref Barrett et al., 2019; cited from earlier work.
In the next data set the test system is cytochrome P450. The following applies: in vitro safety test; ref Barrett et al., 2019; cited from earlier work.
In the next data set the test system is bacterial. To be noted: in vitro safety test; ref Barrett et al., 2019; cited from earlier work.
The conditions of data set [15]: in vitro safety test; ref Barrett et al., 2019; cited from earlier work.
For data set [16] the following is noted: in vitro safety test; ref Barrett et al., 2019; cited from earlier work. This is another data set of the same source.
In data set [17] the target is T2, rat EP2 receptor (Rattus norvegicus, UniProt Q62928). Nature of the data set: cAMP production, rat EP2 receptor expressed in HEK293T cells. It is filed as cell-based.
T2 sequence (Q62928 whole entry): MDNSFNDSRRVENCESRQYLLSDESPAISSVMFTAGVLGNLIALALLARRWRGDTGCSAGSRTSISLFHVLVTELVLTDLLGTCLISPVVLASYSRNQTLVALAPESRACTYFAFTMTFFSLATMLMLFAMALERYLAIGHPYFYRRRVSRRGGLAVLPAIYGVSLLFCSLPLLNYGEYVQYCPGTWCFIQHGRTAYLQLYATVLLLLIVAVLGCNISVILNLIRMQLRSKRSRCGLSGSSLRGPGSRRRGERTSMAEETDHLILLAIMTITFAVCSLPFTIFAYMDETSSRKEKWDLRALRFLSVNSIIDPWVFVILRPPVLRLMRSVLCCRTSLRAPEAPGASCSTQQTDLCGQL
Data set [18] addresses T2, rat EP2 receptor. In words: CRE-regulated SEAP reporter. The data set is classed as cell-based.
The mark [19] stands for this setting: read-out: rat EP4 receptor CREB activation EC50, CRE-SEAP reporter, mean ± SEM.

A value given as a limit tells only on which side of the number the result lay.

T1 sequence (P43114 whole entry): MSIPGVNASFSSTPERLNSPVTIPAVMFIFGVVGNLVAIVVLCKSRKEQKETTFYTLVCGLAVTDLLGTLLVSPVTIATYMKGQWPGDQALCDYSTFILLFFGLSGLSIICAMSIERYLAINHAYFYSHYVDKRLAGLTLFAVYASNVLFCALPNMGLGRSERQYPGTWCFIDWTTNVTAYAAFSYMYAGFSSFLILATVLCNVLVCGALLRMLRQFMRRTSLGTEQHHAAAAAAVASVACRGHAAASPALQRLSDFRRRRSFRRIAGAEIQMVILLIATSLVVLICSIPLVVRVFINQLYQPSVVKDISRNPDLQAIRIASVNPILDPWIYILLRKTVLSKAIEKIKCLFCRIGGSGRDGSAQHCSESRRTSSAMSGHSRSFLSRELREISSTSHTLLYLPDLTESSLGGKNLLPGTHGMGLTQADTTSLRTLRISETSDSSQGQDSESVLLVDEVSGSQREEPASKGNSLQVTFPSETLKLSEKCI
Chain of human EP4 (P35408 whole entry): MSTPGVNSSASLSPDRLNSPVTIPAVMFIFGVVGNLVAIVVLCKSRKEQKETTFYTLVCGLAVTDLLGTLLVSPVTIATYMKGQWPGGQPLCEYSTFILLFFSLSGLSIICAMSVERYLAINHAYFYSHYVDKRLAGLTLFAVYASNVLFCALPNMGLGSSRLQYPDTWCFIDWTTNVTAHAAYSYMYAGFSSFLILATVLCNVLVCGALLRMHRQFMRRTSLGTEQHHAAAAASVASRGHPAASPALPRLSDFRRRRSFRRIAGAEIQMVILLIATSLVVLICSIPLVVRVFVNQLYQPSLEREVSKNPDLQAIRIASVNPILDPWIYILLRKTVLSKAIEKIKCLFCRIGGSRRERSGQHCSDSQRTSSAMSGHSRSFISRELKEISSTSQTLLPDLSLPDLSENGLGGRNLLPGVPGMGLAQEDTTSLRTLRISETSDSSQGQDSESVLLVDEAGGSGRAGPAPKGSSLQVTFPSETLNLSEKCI

Consider `CCCCCC(O)C=CC1CCC(=O)N1CCCCCCC(=O)O` (stereo not shown) [11-deoxy-8-aza-PGE1, reference compound], for which the EC50 at rat EP4 receptor [1] was found to be 2600 ± 620 pM; on rat EP4 receptor [2] (setting [19]), 160 ± 49 pM.

Turning to `CCCCC[C@H](O)/C=C/[C@H]1CCC(=O)[C@@H]1CCCCCCC(=O)O` [11-deoxy-PGE1, reference compound], the values for the half-maximal effective concentration (EC50) on rat EP4 receptor [1] and on rat EP4 receptor [2] (setting [19]) were 1300 ± 240 pM and 60 ± 12 pM, respectively.

On to `CCCCC[C@H](O)/C=C/[C@H]1CCC(=O)[C@@H]1C/C=C\CCCC(=O)O` [11-deoxy-PGE2, reference compound], for which, on rat EP4 receptor [1], the EC50 came out at 1100 ± 160 pM.

For the compound `CCC#CC[C@H](C)[C@H](O)/C=C/[C@H]1CCC(=O)N1CCCCCCC(=O)O` [KMN-80], the values for the EC50 on rat EP4 receptor [1] and on rat EP4 receptor [2] (setting [19]) were 2600 ± 310 pM and 170 ± 14 pM, respectively. In addition, the “potency in the BMC ALP assay compared with parent compound 11-deoxy-8-aza-PGE1” value in the data set with rat BMCs [3] (young female rat BMCs) was “unchanged from the parent compound”.

For the compound `CCC#CC[C@H](C)[C@H](O)/C=C/[C@H]1CC(F)(F)C(=O)N1CCCCCCC(=O)O` [KMN-159], the EC50 at rat EP4 receptor [1] stood at 500 ± 80 pM. Besides, on rat EP4 receptor [2] (setting [19]), the EC50 was determined as 30 ± 3 pM. In addition, in the data set on rat BMCs [3] (1μM, 10 minutes exposure then compound removed, ALP day 9), the “increase in ALP activity compared to vehicle treated cells” value is on record as “approximately 3 fold”. The “induction of ALP as percent of the maximum reached between 30 and 60 minutes of exposure” value in the data set with rat BMCs [3] (1μM, 10 minutes exposure, ALP measured 9 days later) is reported as “approximately 75%”. Also, the “increase in potency in the BMCs compared to 11-deoxy-8-aza-PGE1” value in the data set with rat BMCs [3] (young female rat BMCs, ALP EC50) is recorded as “approximately 40 fold”. The total cell number result in the data set with rat BMCs [4] is “no significant differences”. Also, the ALP positive area result in the data set on rat BMCs [5] is listed as “increase the ALP positive area”. Besides, the “mineralized area detected by von Kossa staining” value in the data set with rat BMCs [6] is “increase in mineralized area”. Besides, the RANKL expression entry with rat BMCs [7] (all timepoints tested, versus vehicle) is listed as “significantly increased expression”. The “Runx2 mRNA increase in expression” value with rat BMCs [7] (day 5) is reported as ~ 2 x. The Runx2 expression entry in the data set on rat BMCs [7] (days 19 and 25, versus vehicle) is recorded as “significantly increased”. Further, the osteocalcin gene expression entry in the data set on rat BMCs [7] (later days, versus vehicle) is “increased with both, time in culture and KMN-159 treatment”. Moreover, in the data set with rat BMCs [7] (versus vehicle), the “ALP mRNA expression” value is “increased”, the OPG expression result is “either unchanged or decreased” and the “collagen type IαI expression” value was “further increased”. Besides, in the data set with rat BMCs [8], the “number of TRAP positive cells in the absence of exogenous M-CSF and RANKL” value is “none was observed”; the “number of TRAP-positive cells” value was “significantly increased numbers of TRAP-positive cells”. Moreover, the “Oil Red O staining (adipocyte formation)” value with rat BMCs [9] was “no significant change”. The compound also came in with a protein binding in data set [10] of 53.8 ± 3.5%. The “half life - plasma” value in “Half-life in rat plasma” was >2 h. The “half life - blood” value in “Half-life in rat blood” is >2 h. The “intrinsic clearance - hepatocytes” value in data set [11] is listed as <8.2 μL/min/10^6 cells. Besides, the “half life - hepatocytes” value in [11] (0.7 million viable cells/mL, 37°C) was >2 h. Besides, in data set [12], the “area under the curve (extrapolated to infinity)” value was 21.8 ± 5.55 ng·h/mL, the “in vivo clearance rate” value was determined as 0.398 ± 0.0992 mL/min/kg, the “mean residence time last” value amounted to 8.3 ± 1.0 min and the “steady state volume of distribution” value is listed as 3.41 ± 1.15 L/kg. In addition, in data set [12] (Table 3), the clearance stood at 398 ± 99.2 mL/min/kg. Further, the recovery result in data set [13] (in aqueous solution and upon sterilization by autoclaving or gamma irradiation, data not shown) is reported as “higher than 90%”. The “degradation of crystalline solid” value in [13] (storage at room temperature for over two years) is “no measurable degradation”. For the same compound, the “overt toxicity in cells” value in the data set on cells is recorded as “no overt toxicity”. For the same compound, the Ki on human EP4 was 380 pM. Besides, the Ki on human EP3 is 258000 pM. Besides, in data set [14], the “binding to the non-EP prostanoids receptors” value is “no detectable binding”. The “cytochrome P450 inhibition” value in the data set on cytochrome P450 is given as “negative”. Moreover, the bacterial cytotoxicity result in the data set with bacterial is “negative”. Also, the Ames fluctuation result in [15] is “negative”. Besides, the micronucleus formation entry in [16] is recorded as “negative”.

As to `CCCCC[C@H](O)/C=C/[C@H]1CC(F)(F)C(=O)N1CCCCCCC(=O)O` [KMN-165], the EC50 was 300 ± 25 pM at rat EP4 receptor [1] and 30 ± 7 pM at rat EP4 receptor [2] (setting [19]).

For `CCCCC[C@H](O)/C=C/[C@H]1[C@H](O)CC(=O)[C@@H]1CCCCCCC(=O)O` [PGE1, prostaglandin E1], the figures for the EC50 on rat EP2 receptor [17] and on rat EP2 receptor [18] were 79500 ± 9100 pM and 4500 ± 460 pM, respectively.

`CCCCC[C@H](O)/C=C/[C@H]1[C@H](O)CC(=O)[C@@H]1C/C=C\CCCC(=O)O` [PGE2, prostaglandin E2, reference compound] showed an EC50 on rat EP4 receptor [2] of 30 ± 2 pM. Also, in the data set on rat BMCs [4], the total cell number result is given as “no significant differences”. The ALP positive area entry with rat BMCs [5] is listed as “increase the ALP positive area”. Also, in the data set on rat BMCs [8], the “number of TRAP positive cells in the absence of exogenous M-CSF and RANKL” value is “none was observed”; the “number of TRAP-positive cells” value is “significantly increased numbers of TRAP-positive cells”. Moreover, in the data set on rat BMCs [9], the “Oil Red O staining (adipocyte formation)” value is recorded as “no significant change”.

With `CCCC1([C@H](O)C/C=C/[C@H]2[C@H](O)CC(=O)[C@@H]2CCCCCCC(=O)OC)CCC1` [butaprost, reference compound], the “change in ALP activity over vehicle treated cultures” value in the data set with rat BMCs [3] is reported as “no change in ALP activity”.

In the case of `CS(=O)(=O)NC(=O)CCC/C=C\C[C@H]1C(=O)C[C@@H](O)[C@@H]1/C=C/[C@@H](O)COc1ccccc1` [sulprostone, reference compound], in the data set with rat BMCs [3], the “change in ALP activity over vehicle treated cultures” value is “no change in ALP activity”.

The values are drawn from publication PMC7416767 (Gene, 2020).
